Measured values as given in ChEMBL document CHEMBL1629713, “Discovery of benzoylisoindolines as a novel class of potent, selective and orally active GlyT1 inhibitors” (Bioorg Med Chem Lett, 2010).
pEC50, pIC50: −log10 of the molar value. Values after ≈ are worked out from the molar mass of the structure shown.

How the values were obtained:
[1] = Permeability of the compound by PAMPA; type: ADME; conditions: read-out: permeability
How it was run: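 PAMPA: permeation constant Pe (10^-6 cm/s) measured through artificial membranes.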

[2] = target: T1, Sodium- and chloride-dependent glycine transporter 1 (Homo sapiens, UniProt P48067); test: Inhibition of human GlyT1 expressed in CHO cells assessed as inhibition of [3H]glycine uptake by liquid scintillation counting; type: cell-based
T1 sequence (P48067 whole entry): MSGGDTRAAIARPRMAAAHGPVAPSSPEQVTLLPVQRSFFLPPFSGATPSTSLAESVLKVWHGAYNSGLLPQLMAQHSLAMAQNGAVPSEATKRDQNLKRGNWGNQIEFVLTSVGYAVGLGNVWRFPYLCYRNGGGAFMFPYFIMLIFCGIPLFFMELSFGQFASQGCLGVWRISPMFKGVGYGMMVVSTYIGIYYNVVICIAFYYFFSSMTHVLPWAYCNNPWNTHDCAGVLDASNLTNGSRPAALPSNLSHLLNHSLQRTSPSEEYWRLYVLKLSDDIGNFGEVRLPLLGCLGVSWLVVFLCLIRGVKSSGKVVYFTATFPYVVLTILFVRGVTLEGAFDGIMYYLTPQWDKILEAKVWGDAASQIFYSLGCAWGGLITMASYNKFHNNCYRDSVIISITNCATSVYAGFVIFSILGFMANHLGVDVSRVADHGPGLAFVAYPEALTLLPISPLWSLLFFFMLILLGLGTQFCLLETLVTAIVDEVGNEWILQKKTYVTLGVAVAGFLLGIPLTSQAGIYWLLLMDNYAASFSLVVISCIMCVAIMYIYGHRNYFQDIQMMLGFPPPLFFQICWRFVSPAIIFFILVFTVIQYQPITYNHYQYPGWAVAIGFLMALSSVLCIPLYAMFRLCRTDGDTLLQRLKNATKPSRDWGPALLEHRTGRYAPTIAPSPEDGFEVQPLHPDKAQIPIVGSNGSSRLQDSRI
How it was run: (§1)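 [3H]-glycine uptake inhibition in cells transfected with human GlyT1 or human GlyT2 cDNA. EC50 values averaged from at least two independent experiments.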

[3] = Aqueous solubility of the compound by lyophilisate solubility assay; type: physicochemical; conditions: buffer
How it was run: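 LYSA: compound in DMSO solution lyophilized, then dissolved in 0.05 M phosphate buffer pH 6.5, stirred 1 h and shaken 2 h; solubility in µg/ml.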

[4] = target: T2, Sodium- and chloride-dependent glycine transporter 2 (Homo sapiens, UniProt Q9Y345); test: Inhibition of human GlyT2 expressed in CHO cells assessed as inhibition of [3H]glycine uptake by liquid scintillation counting; type: cell-based; how it was run: as §1
T2 sequence (Q9Y345 whole entry): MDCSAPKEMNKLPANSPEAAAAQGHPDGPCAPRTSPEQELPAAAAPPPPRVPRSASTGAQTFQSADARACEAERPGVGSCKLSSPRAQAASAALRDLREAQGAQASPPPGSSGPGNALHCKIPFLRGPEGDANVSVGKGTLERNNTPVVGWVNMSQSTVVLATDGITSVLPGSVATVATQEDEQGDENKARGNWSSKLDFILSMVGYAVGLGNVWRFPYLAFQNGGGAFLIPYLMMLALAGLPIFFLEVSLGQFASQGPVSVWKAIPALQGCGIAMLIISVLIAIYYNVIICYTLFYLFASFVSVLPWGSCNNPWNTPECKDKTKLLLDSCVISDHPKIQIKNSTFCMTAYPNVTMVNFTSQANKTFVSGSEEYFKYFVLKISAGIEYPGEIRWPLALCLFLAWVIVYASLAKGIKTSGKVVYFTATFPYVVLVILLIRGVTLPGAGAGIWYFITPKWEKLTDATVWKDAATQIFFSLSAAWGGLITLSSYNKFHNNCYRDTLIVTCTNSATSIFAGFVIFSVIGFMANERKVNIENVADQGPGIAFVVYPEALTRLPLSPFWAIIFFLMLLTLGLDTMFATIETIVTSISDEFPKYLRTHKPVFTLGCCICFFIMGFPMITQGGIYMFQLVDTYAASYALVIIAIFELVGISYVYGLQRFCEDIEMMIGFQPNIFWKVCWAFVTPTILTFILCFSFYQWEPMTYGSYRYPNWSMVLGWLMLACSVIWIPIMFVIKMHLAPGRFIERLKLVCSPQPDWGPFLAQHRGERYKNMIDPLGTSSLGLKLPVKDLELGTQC

hERG (KCNH2) = hERG (KCNH2) (Homo sapiens, UniProt Q12809); test: Inhibition of human ERG at 10 uM by patch clamp assay
How it was run: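 hERG block measured by patch clamp at 10 µM; values averaged from at least two independent experiments.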

Mus musculus = test: Antipsychotic activity in po dosed mouse assessed as inhibition of L-687414-induced hyperlocomotion after 60 mins; type: functional; conditions: 1 h, read-out: ID50 (the source's name)
How it was run: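 Mice given compound orally, n = 8 per group; hyperlocomotion induced by L-687,414. Horizontal activity counts recorded over a 60-min period and reported as group means. ID50 (mg/kg) derived from dose-dependent inhibition of the L-687,414-induced response.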

[5] = Ratio of drug level in brain to plasma in rat; type: ADME; conditions: read-out: BPR
[6] = Clearance in rat; type: ADME, organism-based; conditions: in vivo
[7] = Volume of distribution in rat; type: ADME, organism-based; conditions: in vivo
[8] = Oral bioavailability in rat; type: ADME, organism-based; conditions: in vivo
Homo sapiens = species: Homo sapiens; test: Selectivity ratio of EC50 for human GlyT2 to EC50 for human GlyT1
How it was run: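 Ratio of the two EC50s from a [³H]-glycine uptake inhibition assay run in cells transfected with human GlyT1 cDNA or human GlyT2 cDNA. Each EC50 is the average of at least two independent experiments.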

Cytochrome P450 2D6 = Cytochrome P450 2D6 (Homo sapiens, UniProt P10635); test: Inhibition of CYP2D6; type: ADME
[9] = target: T1, Sodium- and chloride-dependent glycine transporter 1; test: Inhibition of human GlyT1; how it was run: as §1
[10] = Intrinsic clearance in human liver microsomes assessed per mg of protein; type: ADME, Microsome
[11] = Intrinsic clearance in mouse liver microsomes assessed per mg of protein; type: ADME, Microsome
Cytochrome P450 3A4 = Cytochrome P450 3A4 (Homo sapiens, UniProt P08684); test: Inhibition of CYP3A4; type: ADME
[12] = target: T2, Sodium- and chloride-dependent glycine transporter 2; test: Inhibition of human GlyT2; how it was run: as §1
Cytochrome P450 2C9 = Cytochrome P450 2C9 (Homo sapiens, UniProt P11712); test: Inhibition of CYP2C9; type: ADME
Sequence of Cytochrome P450 2C9 (P11712 whole entry): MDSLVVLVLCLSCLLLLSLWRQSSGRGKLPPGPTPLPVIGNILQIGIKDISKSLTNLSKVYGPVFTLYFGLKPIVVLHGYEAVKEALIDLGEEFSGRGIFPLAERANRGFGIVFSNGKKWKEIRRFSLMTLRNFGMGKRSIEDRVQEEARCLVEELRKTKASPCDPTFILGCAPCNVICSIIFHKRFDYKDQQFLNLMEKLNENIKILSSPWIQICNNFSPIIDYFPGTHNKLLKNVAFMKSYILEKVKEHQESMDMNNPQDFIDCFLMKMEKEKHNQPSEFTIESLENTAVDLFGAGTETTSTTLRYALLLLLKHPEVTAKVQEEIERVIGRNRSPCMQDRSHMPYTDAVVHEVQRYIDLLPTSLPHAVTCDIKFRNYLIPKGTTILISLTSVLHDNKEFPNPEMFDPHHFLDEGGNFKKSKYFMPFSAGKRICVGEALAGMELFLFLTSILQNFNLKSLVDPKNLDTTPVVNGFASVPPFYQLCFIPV

Sequence of hERG (KCNH2) (Q12809 whole entry): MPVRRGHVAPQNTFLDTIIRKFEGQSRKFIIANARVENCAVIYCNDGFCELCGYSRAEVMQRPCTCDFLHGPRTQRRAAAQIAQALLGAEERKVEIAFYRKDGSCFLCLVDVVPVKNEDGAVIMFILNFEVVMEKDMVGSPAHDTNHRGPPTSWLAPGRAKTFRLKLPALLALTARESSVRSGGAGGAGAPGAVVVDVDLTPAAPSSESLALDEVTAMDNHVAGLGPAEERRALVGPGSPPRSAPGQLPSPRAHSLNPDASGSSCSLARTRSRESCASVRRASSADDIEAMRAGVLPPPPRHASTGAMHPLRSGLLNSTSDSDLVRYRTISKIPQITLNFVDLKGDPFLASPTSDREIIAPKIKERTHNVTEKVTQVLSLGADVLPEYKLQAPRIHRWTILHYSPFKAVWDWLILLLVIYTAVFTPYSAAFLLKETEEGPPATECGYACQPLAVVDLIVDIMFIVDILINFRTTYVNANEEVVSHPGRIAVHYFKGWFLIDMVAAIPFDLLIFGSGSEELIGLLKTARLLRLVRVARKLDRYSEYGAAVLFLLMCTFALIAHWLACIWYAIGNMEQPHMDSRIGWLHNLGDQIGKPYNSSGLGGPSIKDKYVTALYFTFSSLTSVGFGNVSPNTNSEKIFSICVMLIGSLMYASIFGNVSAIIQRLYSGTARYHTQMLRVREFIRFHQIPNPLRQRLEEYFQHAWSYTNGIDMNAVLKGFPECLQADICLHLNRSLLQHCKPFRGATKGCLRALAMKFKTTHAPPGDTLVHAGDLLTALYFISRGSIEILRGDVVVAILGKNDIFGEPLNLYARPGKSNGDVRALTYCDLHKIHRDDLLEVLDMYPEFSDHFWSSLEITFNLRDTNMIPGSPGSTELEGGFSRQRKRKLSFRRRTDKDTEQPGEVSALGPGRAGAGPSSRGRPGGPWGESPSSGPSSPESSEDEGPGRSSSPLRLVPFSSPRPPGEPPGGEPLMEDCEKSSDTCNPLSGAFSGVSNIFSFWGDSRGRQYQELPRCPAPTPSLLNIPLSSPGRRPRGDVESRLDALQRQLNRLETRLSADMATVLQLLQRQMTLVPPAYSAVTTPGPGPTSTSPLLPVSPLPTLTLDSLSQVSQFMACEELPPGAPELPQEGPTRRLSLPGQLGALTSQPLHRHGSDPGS
Sequence of Cytochrome P450 3A4 (P08684 whole entry): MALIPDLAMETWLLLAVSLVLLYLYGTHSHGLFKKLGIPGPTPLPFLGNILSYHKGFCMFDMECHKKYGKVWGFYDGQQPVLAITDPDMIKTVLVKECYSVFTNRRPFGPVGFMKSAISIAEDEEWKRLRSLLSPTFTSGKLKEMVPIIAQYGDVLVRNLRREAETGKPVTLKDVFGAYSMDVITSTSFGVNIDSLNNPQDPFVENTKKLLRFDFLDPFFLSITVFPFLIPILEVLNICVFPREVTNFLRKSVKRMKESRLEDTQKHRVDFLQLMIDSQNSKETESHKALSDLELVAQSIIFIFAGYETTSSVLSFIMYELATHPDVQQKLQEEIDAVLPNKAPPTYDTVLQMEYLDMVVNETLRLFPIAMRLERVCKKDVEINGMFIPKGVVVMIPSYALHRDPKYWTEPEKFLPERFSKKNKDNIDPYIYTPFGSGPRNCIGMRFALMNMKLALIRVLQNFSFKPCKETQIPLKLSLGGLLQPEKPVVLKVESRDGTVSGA
Sequence of Cytochrome P450 2D6 (P10635 whole entry): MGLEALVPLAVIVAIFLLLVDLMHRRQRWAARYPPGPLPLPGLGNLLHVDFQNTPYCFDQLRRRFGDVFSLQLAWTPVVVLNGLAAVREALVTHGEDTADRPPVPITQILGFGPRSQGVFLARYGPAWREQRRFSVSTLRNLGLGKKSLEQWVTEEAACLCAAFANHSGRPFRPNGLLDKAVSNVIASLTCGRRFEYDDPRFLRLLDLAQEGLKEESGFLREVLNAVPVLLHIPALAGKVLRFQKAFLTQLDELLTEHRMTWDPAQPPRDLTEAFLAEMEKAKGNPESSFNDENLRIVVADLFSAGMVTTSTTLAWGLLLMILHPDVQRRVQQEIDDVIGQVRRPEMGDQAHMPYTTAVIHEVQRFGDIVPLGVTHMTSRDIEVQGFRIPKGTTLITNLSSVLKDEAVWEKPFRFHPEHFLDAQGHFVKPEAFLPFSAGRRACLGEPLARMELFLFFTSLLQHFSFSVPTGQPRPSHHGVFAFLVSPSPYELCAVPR

| Papp [1] [×10⁻⁶ cm/s] | pEC50 [2] | solubility [3] [µg/mL] | pEC50 [4] | Compound | ED50 (Mus musculus) [mg/kg] | also measured |
| --- | --- | --- | --- | --- | --- | --- |
| 0.8 | 6.74 | < 1 | 4.84 | C[C@H](Oc1ccc(S(C)(=O)=O)cc1C(=O)N1Cc2ccc(N3CCCC3)cc2C1)C(F)(F)F |  |  |
| 4.2 | 7.77 | 25 (≈ 51 µM) | < 4.52 | C[C@H](Oc1ccc(S(C)(=O)=O)cc1C(=O)N1Cc2ccc(-c3ccncc3)cc2C1)C(F)(F)F | 3 | inhibition at 10 µM (hERG (KCNH2)): 58% |
| 4.2 | 5.47 | 73 (≈ 171 µM) | < 4.52 | Cc1cccc2c1CN(C(=O)c1cc(S(C)(=O)=O)ccc1O[C@@H](C)C(F)(F)F)C2 |  |  |
| 4.3 | 6.95 | 513 (≈ 1060 µM) | < 4.52 | CS(=O)(=O)c1ccc(OCCC(F)(F)F)c(C(=O)N2Cc3cc(C(F)(F)F)cnc3C2)c1 | 3 |  |
| 0.7 | 7.68 | 1 (≈ 2.08 µM) | < 4.52 | C[C@H](Oc1ccc(S(C)(=O)=O)cc1C(=O)N1Cc2ccc(C(F)(F)F)cc2C1)C(F)(F)F | 2 | Kp [5]: 1; inhibition at 10 µM (hERG (KCNH2)): 59%; clearance [6]: 1.7 mL/min/kg; Vd [7]: 2.9 L/kg; bioavailability [8]: 23% |
| 6.4 | 7.52 | 42 (≈ 87.1 µM) | < 4.52 | CS(=O)(=O)c1ccc(-c2ccc(F)c(F)c2)c(C(=O)N2Cc3cc(C(F)(F)F)cnc3C2)c1 | 1 | inhibition at 10 µM (hERG (KCNH2)): 38% |
| 0.8 | 6.09 | 72 (≈ 151 µM) | < 4.52 | CS(=O)(=O)c1ccc(OCc2ccccc2)c(C(=O)N2Cc3cc(C(F)(F)F)cnc3C2)c1 |  |  |
| 2.6 | 7.89 | 4 (≈ 8.17 µM) | 4.92 | C[C@H](Oc1ccc(S(C)(=O)=O)cc1C(=O)N1Cc2ccc(-c3ccccc3)cc2C1)C(F)(F)F | 6 | inhibition at 10 µM (hERG (KCNH2)): 67% |
| 0.8 | 5.60 | < 1 | < 4.52 | C[C@H](Oc1ccc(S(C)(=O)=O)cc1C(=O)N1Cc2ccccc2C1)C(F)(F)F |  |  |
| 4.3 | 6.56 | 355 (≈ 712 µM) | < 4.52 | C[C@H](Oc1ccc(S(C)(=O)=O)cc1C(=O)N1Cc2ccc(N3CCOCC3)cc2C1)C(F)(F)F |  |  |
| 0.9 | 5.52 | 495 (≈ 1090 µM) | < 4.52 | CS(=O)(=O)c1ccc(N2CCOCC2)c(C(=O)N2Cc3cc(C(F)(F)F)cnc3C2)c1 |  |  |
| 0.9 | 6.69 | < 1 | < 4.52 | C[C@H](Oc1ccc(S(C)(=O)=O)cc1C(=O)N1Cc2ccc(C3CCCCO3)cc2C1)C(F)(F)F (stereo partly specified) |  |  |
| 3.9 | 6.88 | 470 (≈ 974 µM) | < 4.52 | C[C@H](Oc1ccc(S(C)(=O)=O)cc1C(=O)N1Cc2cnc(C(F)(F)F)cc2C1)C(F)(F)F |  |  |
| 5.5 | 6.60 | 429 (≈ 889 µM) | < 4.52 | C[C@H](Oc1ccc(S(C)(=O)=O)cc1C(=O)N1Cc2ccc(C(F)(F)F)nc2C1)C(F)(F)F |  |  |
| 4.1 | 6.86 | 334 (≈ 671 µM) | < 4.52 | CS(=O)(=O)c1ccc(OCCC(F)(F)F)c(C(=O)N2Cc3ccc(C4CCOCC4)cc3C2)c1 |  |  |
| 0.8 | 6.11 | 259 (≈ 591 µM) | < 4.52 | C[C@H](Oc1ccc(S(C)(=O)=O)cc1C(=O)N1Cc2cccc(C#N)c2C1)C(F)(F)F |  |  |
| 4.8 | 5.71 | 85 (≈ 192 µM) | < 4.52 | COc1cccc2c1CN(C(=O)c1cc(S(C)(=O)=O)ccc1O[C@@H](C)C(F)(F)F)C2 |  |  |
| 2.7 | 6.74 | 46 (≈ 104 µM) | < 4.52 | COc1ccc2c(c1)CN(C(=O)c1cc(S(C)(=O)=O)ccc1O[C@@H](C)C(F)(F)F)C2 |  |  |
| 5.5 | 7.52 | 445 (≈ 1010 µM) | < 4.52 | CC(C)COc1ccc(S(C)(=O)=O)cc1C(=O)N1Cc2cc(C(F)(F)F)cnc2C1 |  | inhibition at 10 µM (hERG (KCNH2)): 37% |
| 1.4 | 7.80 | 15 (≈ 31.3 µM) | < 4.52 | CS(=O)(=O)c1ccc(-c2ccc(F)cc2)c(C(=O)N2Cc3ccc(C4CCOCC4)cc3C2)c1 | 0.3 | inhibition at 10 µM (hERG (KCNH2)): 36% |
| 0.8 | 7.08 | 30 (≈ 61.2 µM) | < 4.52 | C[C@H](Oc1ccc(S(C)(=O)=O)cc1C(=O)N1Cc2ccc(-c3ccccn3)cc2C1)C(F)(F)F |  |  |
| 1.5 | 5.68 | 490 (≈ 958 µM) | < 4.52 | C[C@H](Oc1ccc(S(C)(=O)=O)cc1C(=O)N1Cc2ccc(N3CCN(C)CC3)cc2C1)C(F)(F)F |  |  |
| 4.4 |  | < 1 |  | C[C@H](Oc1ccc(S(C)(=O)=O)cc1C(=O)N1Cc2ccc(Cl)cc2C1)C(F)(F)F | 20 | Ratio EC50 (Homo sapiens): > 200; pIC50 (Cytochrome P450 2D6): < 4.42; pEC50 [9]: 6.87; microsomal CLint [10]: 2.4 µL/min/mg; microsomal CLint [11]: 23.3 µL/min/mg; pIC50 (Cytochrome P450 3A4): < 4.42; pEC50 [12]: 4.52; pIC50 (Cytochrome P450 2C9): < 4.42 |
| 4.1 | 7.15 | 114 (≈ 266 µM) | < 4.52 | CC(C)Oc1ccc(S(C)(=O)=O)cc1C(=O)N1Cc2cc(C(F)(F)F)cnc2C1 | 1 | inhibition at 10 µM (hERG (KCNH2)): 10% |
